The subject of test [1] is Canis familiaris. Kind of test: Pharmacological activity for Contractile force, +30% in anesthetized dog was determined after intravenous administration. It counts as functional, Canis lupus familiaris. Put shortly:
(§1)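 Anesthetized dogs; contractile force recorded by a left-ventricular Walton-Brodie strain gauge arch, heart rate from lead II EKG, plus blood pressure. Stabilized at least 30 min, then at least three iv doses given, one compound per animal, with return to basal between doses. Doses for +30% force, +15% rate and −20% BP were extrapolated from dose-response curves; geometric mean where repeated.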

The subject of test [2] is Canis familiaris. Kind of test: Pharmacological activity for heart rate +15% in anesthetized dog was determined after intravenous administration. It counts as functional, Canis lupus familiaris. In a few lines:
as §1

Test [3] deals with Canis familiaris. Briefly: Pharmacological activity for Blood pressure, -20% in anesthetized dog was determined after intravenous administration. Type of test: functional, Canis lupus familiaris. Put shortly:
as §1

The subject of test [4] is Canis familiaris. Briefly: The change in mean arterial blood pressure was determined after 0.1 ug/kg iv administration in dog. Type of test: functional, Canis lupus familiaris. Put shortly: (§2)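 Anesthetized dogs: a Walton-Brodie strain gauge arch sutured to the left ventricle recorded contractile force, and blood pressure was recorded, after at least 30 min stabilization. Isoproterenol 0.1 μg/kg iv was given to controls or to dogs pretreated with propranolol 0.5 mg/kg iv. The value is the % change from pre-dose control; N = 6 per group; means ± SE; Student's t test.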

Test [5] has as its system Canis familiaris. Kind of test: The change in cardiac contractile force was determined after 0.1 ug/kg iv administration in dog. It counts as functional, Canis lupus familiaris, Heart. In a few lines: as §2
Test [6] relates to Canis familiaris. Briefly: The cardiac contractile force was determined after 1.0 mg/kg administration with 20 mg/kg pentobarbital in the dog heart-lung preparation. Type of test: functional, Canis lupus familiaris. Put shortly:
(§3)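 Isolated dog heart-lung preparation from mongrel dogs of either sex (11–19 kg), anesthetized with sodium pentobarbital 35 mg/kg iv. A strain gauge arch on the right ventricle recorded contractile force, EKG lead II gave heart rate, a left atrial cannula and transducer gave LAP, and an extracorporeal flow meter gave aortic flow. Failure was induced by adding pentobarbital to the blood reservoir, then compound was added to the reservoir; readings at 10 min. Five preparations; means ± SE; ANOVA.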

For test [7], the system named is Canis familiaris. Kind of test: The cardiac output was determined after 1.0 mg/kg administration with 20 mg/kg pentobarbital in the dog heart-lung preparation. It counts as functional, Canis lupus familiaris. In a few lines: as §3
The subject of test [8] is Canis familiaris. Kind of test: The stroke volume was determined after 1.0 mg/kg administration with 20 mg/kg pentobarbital in the dog heart-lung preparation. It counts as functional, Canis lupus familiaris. In a few lines:
as §3

Test [9] concerns Canis familiaris. Kind of test: The left atrial pressure was determined after 1.0 mg/kg administration with 20 mg/kg pentobarbital in the dog heart-lung preparation. Type of test: functional, Canis lupus familiaris, Cardiac atrium. Put shortly:
as §3

In test [10] the test system is Canis familiaris. Kind of test: The stroke work was determined after 1.0 mg/kg administration with 20 mg/kg pentobarbital in the dog heart-lung preparation. Type of test: functional, Canis lupus familiaris. In a few lines: as §3
The test system of test [11] is Canis familiaris. Briefly: The heart rate was determined after 1.0 mg/kg administration with 20 mg/kg pentobarbital in the dog heart-lung preparation. It counts as functional, Canis lupus familiaris. Put shortly: as §3

With `CCc1[nH]c(O)nc1C(=O)c1ccc(SC)cc1`, the results for the Equieffective dose in test [1], in [2] and in test [3] were 0.07 mg/kg, 0.54 mg/kg and 0.28 mg/kg, respectively.

In the case of `Cc1[nH]c(O)nc1C(=O)c1ccc(O)cc1`, the Equieffective dose in [1] turned out to be 0.25 mg/kg; in test [2], 1.3 mg/kg; in [3] it was 2.6 mg/kg.

Turning to `COc1ccc(C(=O)c2c(C)n(C)c(=O)n2C)cc1`, the Equieffective dose in test [1] is 4.7 mg/kg; in test [2], greater than 10 mg/kg; in test [3], 2.6 mg/kg.

For the compound `Cc1[nH]c(O)nc1C(=O)c1ccc(Cl)c(Cl)c1`, the values for the Equieffective dose in test [1], in test [2] and in test [3] were 0.7 mg/kg, 4 mg/kg and 2.1 mg/kg, respectively.

`Cc1[nH]c(O)nc1C(=O)c1cccs1`: the Equieffective dose in test [1] stood at 0.28 mg/kg; in [2], 5.4 mg/kg; in test [3] it was 2.5 mg/kg.

Take `O=C(c1c[nH]c(O)n1)c1cccs1`: the results for the Equieffective dose in [1], in test [2] and in test [3] were 0.72 mg/kg, greater than 10 mg/kg and 3.7 mg/kg, respectively.

For `Cc1[nH]c(O)nc1C(=O)c1ccccc1O`, the Equieffective dose is 3.28 mg/kg in [1], greater than 10 mg/kg in [2] and 4.5 mg/kg in [3].

As to `COc1ccc(C(=O)c2nc(O)n(C)c2C)cc1`, the Equieffective dose in [1], in test [2] and in test [3] was greater than 10 mg/kg each time.

Take `COc1ccc(C(=O)c2[nH]c(O)nc2C)cc1OC`: the Equieffective dose in [1] amounted to 0.4 mg/kg; in test [2], 1.05 mg/kg; in test [3] it was 2 mg/kg.

As to `Cc1nc(O)[nH]c1C(=O)c1ccc(N(C)C)cc1`, the Equieffective dose in test [1] is 0.36 mg/kg; in test [2], 2.2 mg/kg; in test [3], greater than 3 mg/kg.

`Cc1[nH]c(O)nc1C(=O)c1ccc(N2CCCC2)cc1`: the Equieffective dose in test [1] was greater than 10 mg/kg; in test [2], 8.5 mg/kg; in test [3], 4.5 mg/kg.

For `Cc1[nH]c(O)nc1C(=O)c1ccccc1`, the Equieffective dose in test [1] is 0.23 mg/kg; in [2], 1.55 mg/kg; in [3], 2.55 mg/kg.

Turning to `CC(=O)n1c(C)c(C(=O)c2ccccc2)n(C(C)=O)c1=O`, the Equieffective dose in [1] was 3 mg/kg; in [2], greater than 10 mg/kg; in test [3] it was 6.5 mg/kg.

Consider `Cc1[nH]c(O)nc1C(=O)c1ccc(N2CCOCC2)cc1`, for which the Equieffective dose is 1.2 mg/kg in [1], greater than 10 mg/kg in test [2] and 6.4 mg/kg in [3].

For `O=C(c1ccccc1)c1c[nH]c(O)n1`, the Equieffective dose came to 3.91 mg/kg in [1], 4 mg/kg in test [2] and 4.4 mg/kg in test [3].

`Cc1[nH]c(O)nc1C(=O)c1ccc(N2CCCCC2)cc1`: the Equieffective dose in [1], in test [2] and in test [3] was greater than 10 mg/kg in each case.

Take `CCc1[nH]c(O)nc1C(=O)c1ccc(OC)c(OC)c1`: the Equieffective dose in test [1] is 0.18 mg/kg; in test [2] it was greater than 3 mg/kg; in test [3] it was 2.35 mg/kg.

With `CCc1[nH]c(O)nc1C(=O)c1ccc(OC)cc1`, the Equieffective dose in test [1] was 0.15 mg/kg; in test [2] it was 0.23 mg/kg; in test [3], 0.62 mg/kg.

As for `Cc1[nH]c(O)nc1C(=O)c1ccc(Cl)cc1`, the Equieffective dose was determined as 0.18 mg/kg in test [1], 4 mg/kg in test [2] and 0.29 mg/kg in [3].

Turning to `CCCc1[nH]c(O)nc1C(=O)c1ccc(SC)cc1`, the Equieffective dose turned out to be 1.13 mg/kg in test [1], 3 mg/kg in [2] and 2.3 mg/kg in test [3].

As for `Cc1c(C(=O)c2ccc(N(C)C)cc2)n(C(=O)C(C)C)c(=O)n1C(=O)C(C)C`, the figures for the Equieffective dose in test [1], in test [2] and in test [3] were 2.45 mg/kg, greater than 10 mg/kg and greater than 10 mg/kg, respectively.

For the compound `CSc1ccc(C(=O)c2c[nH]c(O)n2)cc1`, the Equieffective dose in test [1] is 0.5 mg/kg; in test [2], 1.05 mg/kg.

`Cc1[nH]c(O)nc1C(=O)c1ccc(F)cc1`: the results for the Equieffective dose in test [1], in test [2] and in [3] were 0.38 mg/kg, greater than 3 mg/kg and 1.03 mg/kg, respectively.

Turning to `Cc1[nH]c(O)nc1C(=O)c1ccccc1Cl`, the Equieffective dose is 0.48 mg/kg in test [1], 2.2 mg/kg in test [2] and 2.1 mg/kg in [3].

In the case of `COc1ccc(C(=O)c2c[nH]c(O)n2)cc1`, the figures for the Equieffective dose in [1], in [2] and in [3] were 0.78 mg/kg, 1.85 mg/kg and 3.1 mg/kg, respectively.

As to `Cc1[nH]c(O)nc1C(=O)c1ccco1`, the values for the Equieffective dose in test [1], in [2] and in [3] were 1.05 mg/kg, 3.3 mg/kg and 0.72 mg/kg, respectively.

On to `O=C(c1c[nH]c(O)n1)c1ccco1`, for which the Equieffective dose in [1] stood at 1.84 mg/kg; in test [2], 4.3 mg/kg; in test [3] it was 4.2 mg/kg.

For the compound `CCc1[nH]c(O)nc1C(=O)c1cccs1`, the Equieffective dose in test [1] worked out at 0.41 mg/kg; in test [2] it was 1.45 mg/kg; in [3], 1.6 mg/kg.

Regarding `Cc1nc(O)[nH]c1C(=O)c1ccc(N2CCN(C)CC2)cc1`, the Equieffective dose in test [1] was greater than 10 mg/kg; in test [2], 9.1 mg/kg; in test [3], greater than 10 mg/kg.

On to `CC(=O)n1c(C)c(C(=O)c2ccc(N(C)C)cc2)n(C(C)=O)c1=O`, for which the Equieffective dose in test [1] was 0.36 mg/kg; in test [2], greater than 3 mg/kg; in test [3] it was greater than 3 mg/kg.

Take `CC(=O)n1c(C)c(C(=O)c2ccc(F)cc2)n(C(C)=O)c1=O`: the values for the Equieffective dose in test [1], in test [2] and in [3] were 1 mg/kg, greater than 8 mg/kg and 2.5 mg/kg, respectively.

For `CSc1ccc(C(=O)c2[nH]c(=O)[nH]c2C)cc1` [ENOXIMONE], the Equieffective dose came out at 0.12 mg/kg in [1], 1.5 mg/kg in test [2] and 0.55 mg/kg in test [3].

Take `CC(C)NCC(O)c1ccc(O)c(O)c1` (stereo not drawn) [ISOPROTERENOL]: the Change in [4] is -27%; in [5], 133%.

`CCCC(C)C1(CC)C(=O)NC(=O)NC1=O` (stereo not drawn) [PENTOBARBITAL] returned a Cardiac contractile force in test [6] of 32.2 g. In [7], this compound registered a Cardiac output of 613 mL/min. The Stroke volume in test [8] came to 4.6 mL. For the same compound, the Left atrial pressure in test [9] is recorded as 12.1 mmHg. The compound further displayed a Stroke work in [10] of 3 g. In addition, the Heart rate in test [11] came out at 133 beats min-1.

(Values after ChEMBL document CHEMBL1121991, “4-Aroyl-1,3-dihydro-2H-imidazol-2-ones, a new class of cardiotonic agents” (1982).)
